Results on one compound are retold here after ChEMBL document CHEMBL5356984 (RSC Med Chem, 2023).

The test system of data set [1] is SK-BR-3. Nature of the data set: Induction of apoptosis in human SK-BR-3 cells assessed as early apoptotic cells at 5 uM incubated for 36 hrs by Annexin V/PI staining based flow cytometry (reference value: 2.73 %). The data set is classed as functional.
Another data set deals with Heat shock protein HSP90 (Homo sapiens, UniProt P07900+P08238). Nature of the data set: Inhibition of HSP90 in human SK-BR-3 cells assessed as decrease in phosphorylated AKT level at 5 to 20 uM incubated for 48 hrs by Western blot analysis. It is filed as cell-based. The following applies: dose 5-20 µM. The essentials:
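MCF-7 or SKBr3 cells were exposed for 48 h, then trypsinised, PBS-washed and lysed in RIPA buffer with phosphatase and protease inhibitors. Cleared lysate (14 000 rpm, 4 °C, 15 min) was BCA-quantified, and 20 µg protein was run on SDS-PAGE and blotted. Blots were blocked in 5% milk, incubated with primary antibodies (1:1000) overnight at 4 °C, then HRP secondary, and developed by ECL. GAPDH (1:10000) was the loading control.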

Data set [2] concerns SK-BR-3. Nature of the data set: Induction of apoptosis in human SK-BR-3 cells assessed as increase in cleaved pro-caspase-8 level at 10 to 20 uM incubated for 48 hrs by Western blot analysis. The data set is classed as functional, cell-based. To be noted: dose 10-20 µM. The essentials:
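Cells exposed 48 h (DMSO vehicle control); trypsinized, lysed in RIPA with phosphatase/protease inhibitors; 20 μg protein on SDS-PAGE, blotted, blocked 5% milk 1 h; primary antibodies 1:1000 overnight at 4 °C, GAPDH 1:10000 as loading control; HRP secondary 1:1000–1:5000; ECL detection.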

The subject of data set [3] is MCF7. The experiment in a line: Effect on HSP70 level in human MCF7 cells at 10 uM incubated for 36 hrs by DAPI staining based immunofluorescence analysis. The data set is classed as functional, cell-based. The gist of the method:
(§1)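 Cells treated 36 h with DMSO vehicle control, then fixed with 4% paraformaldehyde 15 min, permeabilized with 0.2% Triton X-100 5 min, blocked with 3% BSA 15 min; primary antibody then fluorescent secondary antibody, each 1 h at room temperature; HSP70 green, HSF-1 red, nuclei DAPI; imaged by fluorescence microscopy.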

Data set [4] has as its system MCF7. Nature of the data set: Induction of apoptosis in human MCF7 cells assessed as necrotic cells at 10 uM incubated for 36 hrs by Annexin V/PI staining based flow cytometry (reference value: 2.30 %). It is filed as functional.
The nature of data set [5]: Thermal stability of compound in boiling toluene at 120 degreeC assessed as time taken for compound decomposition at 1 mg/ml by HPLC analysis. To be noted: read-out: T50. The data set is classed as physicochemical.
For data set [6], the system named is MCF7. The experiment in a line: Effect on HSF-1 level in human MCF7 cells assessed as nuclear accumulation at 10 uM incubated for 36 hrs by DAPI staining based immunofluorescence analysis. The data set is classed as functional, cell-based. The gist of the method:
as §1

Data set [7] concerns SK-BR-3. Nature of the data set: Induction of apoptosis in human SK-BR-3 cells assessed as early apoptotic cells at 10 uM incubated for 36 hrs by Annexin V/PI staining based flow cytometry (reference value: 2.73 %). The data set is classed as functional.
Data set [8] in a line: Thermal stability of compound in boiling toluene at 120 degreeC at 1 mg/ml measured for approximately 12 hrs by HPLC analysis. The data set is classed as physicochemical. The essentials:
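Compound at 1 mg mL−1 was heated in distilled boiling toluene at 120 °C for 0–24 h. Remaining percentage was measured by HPLC on a C18 column (5 µm, 4.6 × 250 mm) with MeOH/H2O gradients: 70→100% or 45→100% MeOH over 2–15 min, held at 100% to 20 min, then re-equilibrated.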

The structures appear in SMILES notation. The source made the active and inactive calls. The rule behind the calls is not given here.

For `CN1CCN(/C=C/C(=O)/C=C/c2cccc(O[Si](C)(C)C(C)(C)C)c2)CC1`, the Activity with SK-BR-3 [1] is given as 2.76%; with MCF7 [4] it was 10.1%; in the data set with SK-BR-3 [7], 3.01%. Also, at Heat shock protein HSP90, the inhibition result was “Active”. The result in the data set on SK-BR-3 [2] was Active. Moreover, the outcome in the data set on MCF7 [3] and in the data set with MCF7 [6] was inactive. Besides, the half-life at 1 mg/ml in [5] is above 12 h. For the same compound, the Stability entry in data set [8] is “Stable”.
